Assays:
healthy male subjects [1] = experiment: Orthostatic hypotension; format: in vivo, human
dogs = experiment: Preclinical dog cardiovascular study; format: in vivo; settings: any dose
healthy male subjects [2] = experiment: ECG, QTcF interval; format: in vivo, human
Method in brief: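 Randomized, double-blind, placebo-controlled single ascending dose study in healthy men, dosed 3–200 mg after an overnight fast. 12-lead ECGs were recorded in triplicate, 1 min apart, after 5 min rest in the semi-recumbent position, at scheduled times. QTc and other intervals were derived automatically from the digital ECGs by the Marquette 12SL algorithm.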

healthy male subjects [3] = experiment: Treatment emergent adverse events; format: in vivo, human; settings: n = 8

Q: With CN1CCC23CCCCC2C1Cc1ccc(C(N)=O)cc13 (stereo not drawn) [ALKS 7119, (9α, 13α)‐17‐methylmorphinan‐3‐carboxamide] as the compound, how does the “Incidence of orthostatic hypotension” value (healthy male subjects [1]; 200 mg dosing group, three subjects) read?
A: 37.5%

Q: What about the “Incidence of orthostatic hypotension” value (healthy male subjects [1]; all ALKS 7119 dose groups (placebo 15%)) of the same compound?
A: 17.5%

Q: What about the QT intervals (dogs) of the same compound?
A: No changes in QT intervals

Q: And the “Subjects with QTcF increases from baseline of 30–60 ms” value (healthy male subjects [2]; all ALKS 7119 groups, only at 50 mg or higher, none in placebo)?
A: 8.8%

Q: And the “QTcF interval increases compared to baseline” value (healthy male subjects [2]; doses of ≥50 mg)?
A: 30 to 60 ms

Q: And the “Highest individual QTcF value” (healthy male subjects [2]; subject treated with 200 mg)?
A: 475 ms

Q: And the “Increase of QTcF compared to baseline at highest individual value” (healthy male subjects [2]; subject treated with 200 mg)?
A: 33 ms

Q: What about the “Incidence of TEAE: Dizziness” value (healthy male subjects [3]; 3 mg single oral dose) of the same compound?
A: 0

Q: What about the “Incidence of TEAE: Dizziness postural” value (healthy male subjects [3]; 3 mg single oral dose) of the same compound?
A: 0

Q: And the “Incidence of TEAE: Fatigue” value (healthy male subjects [3]; 3 mg single oral dose)?
A: 3

Q: And the “Incidence of TEAE: Headache” value (healthy male subjects [3]; 3 mg single oral dose)?
A: 0

Q: And the “Incidence of TEAE: Nausea” value (healthy male subjects [3]; 3 mg single oral dose)?
A: 0

Q: What about the “Incidence of TEAE: Oropharyngeal pain” value (healthy male subjects [3]; 3 mg single oral dose) of the same compound?
A: 0

Q: What about the “Incidence of TEAE: Presyncope” value (healthy male subjects [3]; 3 mg single oral dose) of the same compound?
A: 0

Q: What about the “Incidence of TEAE: Pruritus” value (healthy male subjects [3]; 3 mg single oral dose) of the same compound?
A: 0

Q: And the “Incidence of TEAE: Somnolence” value (healthy male subjects [3]; 3 mg single oral dose)?
A: 0

Q: What about the “Incidence of TEAE: Vomiting” value (healthy male subjects [3]; 3 mg single oral dose) of the same compound?
A: 0

Q: What about the “Incidence of TEAE: Dizziness” value (healthy male subjects [3]; 10 mg single oral dose) of the same compound?
A: 0

Q: And the “Incidence of TEAE: Dizziness postural” value (healthy male subjects [3]; 10 mg single oral dose)?
A: 0

Q: And the “Incidence of TEAE: Fatigue” value (healthy male subjects [3]; 10 mg single oral dose)?
A: 1

Q: And the “Incidence of TEAE: Headache” value (healthy male subjects [3]; 10 mg single oral dose)?
A: 1

Q: What about the “Incidence of TEAE: Nausea” value (healthy male subjects [3]; 10 mg single oral dose) of the same compound?
A: 0

Q: And the “Incidence of TEAE: Oropharyngeal pain” value (healthy male subjects [3]; 10 mg single oral dose)?
A: 0

Q: And the “Incidence of TEAE: Presyncope” value (healthy male subjects [3]; 10 mg single oral dose)?
A: 1

Q: And the “Incidence of TEAE: Pruritus” value (healthy male subjects [3]; 10 mg single oral dose)?
A: 0

Q: And the “Incidence of TEAE: Somnolence” value (healthy male subjects [3]; 10 mg single oral dose)?
A: 1

Q: What about the “Incidence of TEAE: Vomiting” value (healthy male subjects [3]; 10 mg single oral dose) of the same compound?
A: 0

Q: And the “Incidence of TEAE: Dizziness” value (healthy male subjects [3]; 25 mg single oral dose)?
A: 0

Q: And the “Incidence of TEAE: Dizziness postural” value (healthy male subjects [3]; 25 mg single oral dose)?
A: 0

Q: And the “Incidence of TEAE: Fatigue” value (healthy male subjects [3]; 25 mg single oral dose)?
A: 2

Q: What about the “Incidence of TEAE: Headache” value (healthy male subjects [3]; 25 mg single oral dose) of the same compound?
A: 0

Q: What about the “Incidence of TEAE: Nausea” value (healthy male subjects [3]; 25 mg single oral dose) of the same compound?
A: 0

Q: And the “Incidence of TEAE: Oropharyngeal pain” value (healthy male subjects [3]; 25 mg single oral dose)?
A: 0

Q: What about the “Incidence of TEAE: Presyncope” value (healthy male subjects [3]; 25 mg single oral dose) of the same compound?
A: 1

Q: What about the “Incidence of TEAE: Pruritus” value (healthy male subjects [3]; 25 mg single oral dose) of the same compound?
A: 0

Q: And the “Incidence of TEAE: Somnolence” value (healthy male subjects [3]; 25 mg single oral dose)?
A: 0

Q: And the “Incidence of TEAE: Vomiting” value (healthy male subjects [3]; 25 mg single oral dose)?
A: 0

Q: And the “Incidence of TEAE: Dizziness” value (healthy male subjects [3]; 50 mg single oral dose)?
A: 0

Q: What about the “Incidence of TEAE: Dizziness postural” value (healthy male subjects [3]; 50 mg single oral dose) of the same compound?
A: 0

Q: What about the “Incidence of TEAE: Fatigue” value (healthy male subjects [3]; 50 mg single oral dose) of the same compound?
A: 0

Q: What about the “Incidence of TEAE: Headache” value (healthy male subjects [3]; 50 mg single oral dose) of the same compound?
A: 2

Q: What about the “Incidence of TEAE: Nausea” value (healthy male subjects [3]; 50 mg single oral dose) of the same compound?
A: 1

Q: What about the “Incidence of TEAE: Oropharyngeal pain” value (healthy male subjects [3]; 50 mg single oral dose) of the same compound?
A: 0

Q: And the “Incidence of TEAE: Presyncope” value (healthy male subjects [3]; 50 mg single oral dose)?
A: 1

Q: And the “Incidence of TEAE: Pruritus” value (healthy male subjects [3]; 50 mg single oral dose)?
A: 0

Q: What about the “Incidence of TEAE: Somnolence” value (healthy male subjects [3]; 50 mg single oral dose) of the same compound?
A: 2

Q: What about the “Incidence of TEAE: Vomiting” value (healthy male subjects [3]; 50 mg single oral dose) of the same compound?
A: 0

Q: And the “Incidence of TEAE: Dizziness” value (healthy male subjects [3]; 75 mg single oral dose)?
A: 0

Q: What about the “Incidence of TEAE: Dizziness postural” value (healthy male subjects [3]; 75 mg single oral dose) of the same compound?
A: 0

Q: And the “Incidence of TEAE: Fatigue” value (healthy male subjects [3]; 75 mg single oral dose)?
A: 0

Q: And the “Incidence of TEAE: Headache” value (healthy male subjects [3]; 75 mg single oral dose)?
A: 3

Q: And the “Incidence of TEAE: Nausea” value (healthy male subjects [3]; 75 mg single oral dose)?
A: 3

Q: What about the “Incidence of TEAE: Oropharyngeal pain” value (healthy male subjects [3]; 75 mg single oral dose) of the same compound?
A: 0

Q: What about the “Incidence of TEAE: Presyncope” value (healthy male subjects [3]; 75 mg single oral dose) of the same compound?
A: 3

Q: What about the “Incidence of TEAE: Pruritus” value (healthy male subjects [3]; 75 mg single oral dose) of the same compound?
A: 0

Q: And the “Incidence of TEAE: Somnolence” value (healthy male subjects [3]; 75 mg single oral dose)?
A: 1

Q: And the “Incidence of TEAE: Vomiting” value (healthy male subjects [3]; 75 mg single oral dose)?
A: 2

Q: And the “Incidence of TEAE: Dizziness” value (healthy male subjects [3]; 100 mg single oral dose)?
A: 0

Q: What about the “Incidence of TEAE: Dizziness postural” value (healthy male subjects [3]; 100 mg single oral dose) of the same compound?
A: 2

Q: And the “Incidence of TEAE: Fatigue” value (healthy male subjects [3]; 100 mg single oral dose)?
A: 0

Q: What about the “Incidence of TEAE: Headache” value (healthy male subjects [3]; 100 mg single oral dose) of the same compound?
A: 3

Q: And the “Incidence of TEAE: Nausea” value (healthy male subjects [3]; 100 mg single oral dose)?
A: 3

Q: What about the “Incidence of TEAE: Oropharyngeal pain” value (healthy male subjects [3]; 100 mg single oral dose) of the same compound?
A: 0

Q: And the “Incidence of TEAE: Presyncope” value (healthy male subjects [3]; 100 mg single oral dose)?
A: 1

Q: And the “Incidence of TEAE: Pruritus” value (healthy male subjects [3]; 100 mg single oral dose)?
A: 0
